Tested on: Fibroblast
Assay: Multiplex assay against human fibroblast
Format: toxicity, cell-based
In short: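 Compound was added to live cells that had been stained at seeding with Hoechst33342, BioTracker Green Microtubule Cytoskeleton Dye, MitoTracker Red and Annexin V Alexa Fluor 680, and imaging followed on a CQ1 microscope at 37°C and 5% CO2. CellPathfinder machine-learning gating divided cells into Hoechst high-intensity objects or normal cells, normal cells into healthy, pyknosed or fragmented nuclei, and pyknosed cells into mitotic or apoptotic. Tubulin, mitochondrial-mass and membrane-permeability phenotypes are per cents of healthy-nucleus cells.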

[1] = 12 h, 1 µM, compound concentration 1 uM, replicate 1
[2] = 12 h, 1 µM, compound concentration 1 uM, replicate 2
[3] = 12 h, 10 µM, compound concentration 10 uM, replicate 1
[4] = 12 h, 10 µM, compound concentration 10 uM, replicate 2
[5] = 24 h, 1 µM, compound concentration 1 uM, replicate 1
[6] = 24 h, 1 µM, compound concentration 1 uM, replicate 2
[7] = 24 h, 10 µM, compound concentration 10 uM, replicate 1
[8] = 24 h, 10 µM, compound concentration 10 uM, replicate 2
[9] = 48 h, 1 µM, compound concentration 1 uM, replicate 1
[10] = 48 h, 1 µM, compound concentration 1 uM, replicate 2
[11] = 48 h, 10 µM, compound concentration 10 uM, replicate 1
[12] = 48 h, 10 µM, compound concentration 10 uM, replicate 2

Question: With NCCc1cn(S(=O)(=O)c2c(Cl)nc3sccn23)c2ccccc12.O=C(O)C(=O)O as the compound, how does the “Population Apoptotic (%)” value [1] read?
Answer: 45%

Question: And the “Population Fragmented Nuclei (%)” value [1]?
Answer: 20%

Question: What about the “Population Healthy Nuclei (%)” value [1] of the same compound?
Answer: 65%

Question: And the “Population Hoechst High Intensity Objects (%)” value [1]?
Answer: 4%

Question: What about the “Population Membrane Permeable-Phenotype (%)” value [1] of the same compound?
Answer: 0%

Question: What about the “Population Mitochondria Different-Phenotype (%)” value [1] of the same compound?
Answer: 5%

Question: And the “Population Mitotic Cells (%)” value [1]?
Answer: 55%

Question: And the “Population Normal (%)” value [1]?
Answer: 95%

Question: And the “Population Pyknosed Nuclei (%)” value [1]?
Answer: 14%

Question: What about the “Population Tubulin-Different-Phenotype (%)” value [1] of the same compound?
Answer: 40%

Question: And the “Total Cell Count” value [1]?
Answer: 146

Question: What about the “Population Fragmented Nuclei (%)” value [2] of the same compound?
Answer: 34%

Question: What about the “Population Healthy Nuclei (%)” value [2] of the same compound?
Answer: 37%

Question: And the “Population Hoechst High Intensity Objects (%)” value [2]?
Answer: 3%

Question: What about the “Population Membrane Permeable-Phenotype (%)” value [2] of the same compound?
Answer: 13%

Question: And the “Population Mitochondria Different-Phenotype (%)” value [2]?
Answer: 8%

Question: What about the “Population Mitotic Cells (%)” value [2] of the same compound?
Answer: 54%

Question: What about the “Population Normal (%)” value [2] of the same compound?
Answer: 96%

Question: And the “Population Pyknosed Nuclei (%)” value [2]?
Answer: 28%

Question: What about the “Population Tubulin-Different-Phenotype (%)” value [2] of the same compound?
Answer: 62%

Question: What about the “Total Cell Count” value [2] of the same compound?
Answer: 170

Question: And the “Population Apoptotic (%)” value [3]?
Answer: 78%

Question: And the “Population Fragmented Nuclei (%)” value [3]?
Answer: 20%

Question: And the “Population Healthy Nuclei (%)” value [3]?
Answer: 56%

Question: What about the “Population Hoechst High Intensity Objects (%)” value [3] of the same compound?
Answer: 6%

Question: And the “Population Membrane Permeable-Phenotype (%)” value [3]?
Answer: 0%

Question: And the “Population Mitochondria Different-Phenotype (%)” value [3]?
Answer: 40%

Question: And the “Population Mitotic Cells (%)” value [3]?
Answer: 21%

Question: And the “Population Normal (%)” value [3]?
Answer: 93%

Question: And the “Population Pyknosed Nuclei (%)” value [3]?
Answer: 22%

Question: And the “Population Tubulin-Different-Phenotype (%)” value [3]?
Answer: 90%

Question: And the “Total Cell Count” value [3]?
Answer: 177

Question: What about the “Population Apoptotic (%)” value [4] of the same compound?
Answer: 57%

Question: And the “Population Fragmented Nuclei (%)” value [4]?
Answer: 24%

Question: And the “Population Healthy Nuclei (%)” value [4]?
Answer: 44%

Question: What about the “Population Membrane Permeable-Phenotype (%)” value [4] of the same compound?
Answer: 5%

Question: And the “Population Mitochondria Different-Phenotype (%)” value [4]?
Answer: 34%

Question: And the “Population Mitotic Cells (%)” value [4]?
Answer: 42%

Question: And the “Population Pyknosed Nuclei (%)” value [4]?
Answer: 30%

Question: What about the “Population Tubulin-Different-Phenotype (%)” value [4] of the same compound?
Answer: 89%

Question: What about the “Total Cell Count” value [4] of the same compound?
Answer: 219

Question: What about the “Population Apoptotic (%)” value [5] of the same compound?
Answer: 50%

Question: What about the “Population Fragmented Nuclei (%)” value [5] of the same compound?
Answer: 21%

Question: And the “Population Healthy Nuclei (%)” value [5]?
Answer: 64%

Question: What about the “Population Hoechst High Intensity Objects (%)” value [5] of the same compound?
Answer: 3%

Question: What about the “Population Membrane Permeable-Phenotype (%)” value [5] of the same compound?
Answer: 0%

Question: What about the “Population Mitochondria Different-Phenotype (%)” value [5] of the same compound?
Answer: 13%

Question: And the “Population Mitotic Cells (%)” value [5]?
Answer: 50%

Question: And the “Population Normal (%)” value [5]?
Answer: 96%

Question: What about the “Population Pyknosed Nuclei (%)” value [5] of the same compound?
Answer: 13%

Question: What about the “Population Tubulin-Different-Phenotype (%)” value [5] of the same compound?
Answer: 42%

Question: And the “Total Cell Count” value [5]?
Answer: 156

Question: What about the “Population Apoptotic (%)” value [6] of the same compound?
Answer: 46%

Question: What about the “Population Fragmented Nuclei (%)” value [6] of the same compound?
Answer: 35%

Question: And the “Population Healthy Nuclei (%)” value [6]?
Answer: 44%

Question: And the “Population Hoechst High Intensity Objects (%)” value [6]?
Answer: 4%

Question: What about the “Population Membrane Permeable-Phenotype (%)” value [6] of the same compound?
Answer: 18%

Question: What about the “Population Mitochondria Different-Phenotype (%)” value [6] of the same compound?
Answer: 11%

Question: And the “Population Mitotic Cells (%)” value [6]?
Answer: 53%

Question: What about the “Population Normal (%)” value [6] of the same compound?
Answer: 95%

Question: What about the “Population Pyknosed Nuclei (%)” value [6] of the same compound?
Answer: 20%

Question: And the “Population Tubulin-Different-Phenotype (%)” value [6]?
Answer: 70%

Question: And the “Total Cell Count” value [6]?
Answer: 166

Question: What about the “Population Apoptotic (%)” value [7] of the same compound?
Answer: 77%

Question: And the “Population Fragmented Nuclei (%)” value [7]?
Answer: 22%

Question: And the “Population Healthy Nuclei (%)” value [7]?
Answer: 62%

Question: What about the “Population Hoechst High Intensity Objects (%)” value [7] of the same compound?
Answer: 3%

Question: What about the “Population Membrane Permeable-Phenotype (%)” value [7] of the same compound?
Answer: 0%

Question: What about the “Population Mitochondria Different-Phenotype (%)” value [7] of the same compound?
Answer: 58%

Question: And the “Population Mitotic Cells (%)” value [7]?
Answer: 22%

Question: And the “Population Normal (%)” value [7]?
Answer: 96%

Question: What about the “Population Pyknosed Nuclei (%)” value [7] of the same compound?
Answer: 14%

Question: What about the “Population Tubulin-Different-Phenotype (%)” value [7] of the same compound?
Answer: 89%

Question: What about the “Total Cell Count” value [7] of the same compound?
Answer: 193

Question: And the “Population Apoptotic (%)” value [8]?
Answer: 72%

Question: What about the “Population Fragmented Nuclei (%)” value [8] of the same compound?
Answer: 30%

Question: And the “Population Healthy Nuclei (%)” value [8]?
Answer: 51%

Question: What about the “Population Hoechst High Intensity Objects (%)” value [8] of the same compound?
Answer: 7%

Question: What about the “Population Membrane Permeable-Phenotype (%)” value [8] of the same compound?
Answer: 5%

Question: And the “Population Mitochondria Different-Phenotype (%)” value [8]?
Answer: 32%

Question: What about the “Population Mitotic Cells (%)” value [8] of the same compound?
Answer: 27%

Question: What about the “Population Normal (%)” value [8] of the same compound?
Answer: 92%

Question: What about the “Population Pyknosed Nuclei (%)” value [8] of the same compound?
Answer: 18%

Question: And the “Population Tubulin-Different-Phenotype (%)” value [8]?
Answer: 81%

Question: And the “Total Cell Count” value [8]?
Answer: 237

Question: What about the “Population Apoptotic (%)” value [9] of the same compound?
Answer: 50%

Question: What about the “Population Fragmented Nuclei (%)” value [9] of the same compound?
Answer: 27%

Question: And the “Population Healthy Nuclei (%)” value [9]?
Answer: 63%

Question: What about the “Population Hoechst High Intensity Objects (%)” value [9] of the same compound?
Answer: 4%

Question: And the “Population Membrane Permeable-Phenotype (%)” value [9]?
Answer: 2%

Question: What about the “Population Mitochondria Different-Phenotype (%)” value [9] of the same compound?
Answer: 3%

Question: What about the “Population Mitotic Cells (%)” value [9] of the same compound?
Answer: 50%

Question: What about the “Population Normal (%)” value [9] of the same compound?
Answer: 95%

Question: What about the “Population Pyknosed Nuclei (%)” value [9] of the same compound?
Answer: 9%

Question: What about the “Population Tubulin-Different-Phenotype (%)” value [9] of the same compound?
Answer: 46%

Question: What about the “Total Cell Count” value [9] of the same compound?
Answer: 177

Question: What about the “Population Apoptotic (%)” value [10] of the same compound?
Answer: 54%

Question: And the “Population Fragmented Nuclei (%)” value [10]?
Answer: 38%

Question: What about the “Population Healthy Nuclei (%)” value [10] of the same compound?
Answer: 47%

Question: And the “Population Hoechst High Intensity Objects (%)” value [10]?
Answer: 6%

Question: And the “Population Membrane Permeable-Phenotype (%)” value [10]?
Answer: 9%

Question: And the “Population Mitochondria Different-Phenotype (%)” value [10]?
Answer: 17%

Question: What about the “Population Mitotic Cells (%)” value [10] of the same compound?
Answer: 45%

Question: And the “Population Normal (%)” value [10]?
Answer: 93%

Question: What about the “Population Pyknosed Nuclei (%)” value [10] of the same compound?
Answer: 14%

Question: And the “Population Tubulin-Different-Phenotype (%)” value [10]?
Answer: 58%

Question: And the “Total Cell Count” value [10]?
Answer: 166

Question: What about the “Population Apoptotic (%)” value [11] of the same compound?
Answer: 85%

Question: And the “Population Fragmented Nuclei (%)” value [11]?
Answer: 22%

Question: What about the “Population Healthy Nuclei (%)” value [11] of the same compound?
Answer: 65%

Question: And the “Population Hoechst High Intensity Objects (%)” value [11]?
Answer: 7%

Question: And the “Population Membrane Permeable-Phenotype (%)” value [11]?
Answer: 0%

Question: And the “Population Mitochondria Different-Phenotype (%)” value [11]?
Answer: 43%

Question: And the “Population Mitotic Cells (%)” value [11]?
Answer: 14%

Question: What about the “Population Normal (%)” value [11] of the same compound?
Answer: 92%

Question: And the “Population Pyknosed Nuclei (%)” value [11]?
Answer: 12%

Question: What about the “Population Tubulin-Different-Phenotype (%)” value [11] of the same compound?
Answer: 92%

Question: What about the “Total Cell Count” value [11] of the same compound?
Answer: 189

Question: What about the “Population Apoptotic (%)” value [12] of the same compound?
Answer: 75%

Question: And the “Population Fragmented Nuclei (%)” value [12]?
Answer: 31%

Question: What about the “Population Healthy Nuclei (%)” value [12] of the same compound?
Answer: 59%

Question: What about the “Population Hoechst High Intensity Objects (%)” value [12] of the same compound?
Answer: 3%

Question: And the “Population Membrane Permeable-Phenotype (%)” value [12]?
Answer: 3%

Question: What about the “Population Mitochondria Different-Phenotype (%)” value [12] of the same compound?
Answer: 24%

Question: What about the “Population Mitotic Cells (%)” value [12] of the same compound?
Answer: 25%

Question: And the “Population Normal (%)” value [12]?
Answer: 96%

Question: And the “Population Pyknosed Nuclei (%)” value [12]?
Answer: 8%

Question: And the “Population Tubulin-Different-Phenotype (%)” value [12]?
Answer: 74%

Question: What about the “Total Cell Count” value [12] of the same compound?
Answer: 241

Source: ChEMBL document CHEMBL5058577, “EUbOPEN Chemogenomics Library 2 (Multiplex)” (2022)
